According to ChEMBL document CHEMBL3046809, “Plant tissue distribution and chemical inactivation of six carnation viruses” (Crop Prot, 2007):
Active and inactive are the calls of the source. No cut-off for these calls is given here.

Legend:
Type in all cases: functional, organism-based
[1] = test system: Carnation Italian ringspot virus; test: Antiviral activity against Carnation Italian ringspot virus infected as compound-treated sap in Saponaria vaccaria at 3% incubated for 60 secs prior to inoculation measured after 6 weeks in green house conditions by non-isotopic molecular hybridisation assay
In short: (§1)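 Infected leaves ground in 30 mM phosphate buffer pH 7.0 with 0.5% PVP (1 g/5 ml) and clarified. Sap mixed 1:1 with chemical solution for 60 s; listed concentrations are final, after extract dilution. Buffer-only sap served as control. Treated sap rub-inoculated with carborundum onto three S. vaccaria cv. 'Pink Beauty' plants. Plants held in a greenhouse up to 6 weeks; infection scored by non-isotopic hybridisation.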

[2] = test system: Carnation Italian ringspot virus; test: Antiviral activity against Carnation Italian ringspot virus infected compound-treated sap in Saponaria vaccaria at 7% incubated for 60 secs prior to inoculation measured after 6 weeks in green house conditions by non-isotopic molecular hybridisation assay; in short: as §1
[3] = test system: Carnation Italian ringspot virus; test: Antiviral activity against Carnation Italian ringspot virus infected as compound-treated sap in Saponaria vaccaria at 5% incubated for 60 secs prior to inoculation measured after 6 weeks in green house conditions by non-isotopic molecular hybridisation assay; in short: as §1
[4] = test system: Carnation ringspot virus; test: Antiviral activity against Carnation ringspot virus infected compound-treated sap in Saponaria vaccaria at 7% incubated for 60 secs prior to inoculation measured after 6 weeks in green house conditions by non-isotopic molecular hybridisation assay; in short: as §1
[5] = test system: Carnation ringspot virus; test: Antiviral activity against Carnation ringspot virus infected compound-treated sap in Saponaria vaccaria at 5% incubated for 60 secs prior to inoculation measured after 6 weeks in green house conditions by non-isotopic molecular hybridisation assay; in short: as §1
[6] = test system: Carnation ringspot virus; test: Antiviral activity against Carnation ringspot virus infected compound-treated sap in Saponaria vaccaria at 3% incubated for 60 secs prior to inoculation measured after 6 weeks in green house conditions by non-isotopic molecular hybridisation assay; in short: as §1
[7] = test system: Carnation vein mottle virus; test: Antiviral activity against Carnation vein mottle virus infected compound-treated sap in Saponaria vaccaria at 7% incubated for 60 secs prior to inoculation measured after 6 weeks in green house conditions by non-isotopic molecular hybridisation assay; in short: as §1
[8] = test system: Carnation vein mottle virus; test: Antiviral activity against Carnation vein mottle virus infected compound-treated sap in Saponaria vaccaria at 5% incubated for 60 secs prior to inoculation measured after 6 weeks in green house conditions by non-isotopic molecular hybridisation assay; in short: as §1
[9] = test system: Carnation vein mottle virus; test: Antiviral activity against Carnation vein mottle virus infected compound-treated sap in Saponaria vaccaria at 3% incubated for 60 secs prior to inoculation measured after 6 weeks in green house conditions by non-isotopic molecular hybridisation assay; in short: as §1
[10] = test system: Carnation etched ring virus; test: Antiviral activity against Carnation etched ring virus infected compound-treated sap in Saponaria vaccaria at 3% incubated for 60 secs prior to inoculation measured after 6 weeks in green house conditions by non-isotopic molecular hybridisation assay; in short: as §1
[11] = test system: Carnation latent virus; test: Antiviral activity against Carnation latent virus infected compound-treated sap in Saponaria vaccaria at 7% incubated for 60 secs prior to inoculation measured after 6 weeks in green house conditions by non-isotopic molecular hybridisation assay; in short: as §1
[12] = test system: Carnation latent virus; test: Antiviral activity against Carnation latent virus infected compound-treated sap in Saponaria vaccaria at 5% incubated for 60 secs prior to inoculation measured after 6 weeks in green house conditions by non-isotopic molecular hybridisation assay; in short: as §1
[13] = test system: Carnation latent virus; test: Antiviral activity against Carnation latent virus infected compound-treated sap in Saponaria vaccaria at 3% incubated for 60 secs prior to inoculation measured after 6 weeks in green house conditions by non-isotopic molecular hybridisation assay; in short: as §1
[14] = test system: Carnation etched ring virus; test: Antiviral activity against Carnation etched ring virus infected compound-treated sap in Saponaria vaccaria at 7% incubated for 60 secs prior to inoculation measured after 6 weeks in green house conditions by non-isotopic molecular hybridisation assay; in short: as §1
[15] = test system: Carnation etched ring virus; test: Antiviral activity against Carnation etched ring virus infected compound-treated sap in Saponaria vaccaria at 5% incubated for 60 secs prior to inoculation measured after 6 weeks in green house conditions by non-isotopic molecular hybridisation assay; in short: as §1
[16] = test system: Carnation mottle virus; test: Antiviral activity against Carnation mottle virus infected compound-treated sap in Saponaria vaccaria at 7% incubated for 60 secs prior to inoculation measured after 6 weeks in green house conditions by non-isotopic molecular hybridisation assay; in short: as §1
[17] = test system: Carnation mottle virus; test: Antiviral activity against Carnation mottle virus infected compound-treated sap in Saponaria vaccaria at 5% incubated for 60 secs prior to inoculation measured after 6 weeks in green house conditions by non-isotopic molecular hybridisation assay; in short: as §1
[18] = test system: Carnation mottle virus; test: Antiviral activity against Carnation mottle virus infected compound-treated sap in Saponaria vaccaria at 3% incubated for 60 secs prior to inoculation measured after 6 weeks in green house conditions by non-isotopic molecular hybridisation assay; in short: as §1

`OCl` was tested, and the Activity [1] was “inactive”, the Activity [2] was “Active” and the Activity [3] was “Active”. The Activity [4] was “Active”, the Activity [5] was “inactive” and the Activity [6] was “inactive”. For the same compound, the Activity [7] was “Active”, the Activity [8] was “Active” and the Activity [9] was “Active”. For the same compound, the Activity [10] was “Active”, the Activity [11] was “Active” and the Activity [12] was “Active”. For the same compound, the Activity [13] was “Active”, the Activity [14] was “Active” and the Activity [15] was “Active”. The Activity [16] was “Active”, the Activity [17] was “inactive” and the Activity [18] was “inactive”.
In the case of `O=P([O-])([O-])O.[Na+].[Na+]`, the Activity [3] is reported as “inactive”, the Activity [5] is reported as “inactive” and the Activity [8] is reported as “Active”. For the same compound, the Activity [12] was “inactive”, the Activity [15] was “inactive” and the Activity [17] was “inactive”.
